The text below walks through data of ChEMBL document CHEMBL3045217, “Factors affecting the synergy of thiabendazole, sodium bicarbonate, and heat to control postharvest green mold of citrus fruit” (J Agric Food Chem, 2008).

Data set [1] has as its system Fruit. The experiment in a line: Drug residues in Citrus sinensis cvs. Valencia late (Valencia oranges) at 600 mg/L treated for 1 min at 20 degC postharvest measured after 10 days of storage at 17 degC in presence of 0.5% SBC by GC analysis. In kind it is ADME. The method in brief:
(§1)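 'Valencia' oranges were dipped 1 min in TBZ at 600 mg/L (20 °C, ±0.5, 1 or 2% wt/vol SBC), 400 mg/L (40 °C, ±SBC) or 200 mg/L (50 °C, alone), then air-dried. They were sampled at 0, 10 and 20 days at 17 °C. Peel of five fruit was frozen, and 5 g of homogenate was extracted with ethyl acetate/hexane (1/1) plus NaCl. The extract was dried under N2, taken up in acetone and analysed by GC. Results are mg/kg on a whole-fruit basis.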

The test system of data set [2] is Penicillium digitatum. In words: Fungicidal activity against TBZ-sensitive Penicillium digitatum infected Nova mandarins assessed as postharvest green mold incidence at 600 mg/L treated for 1 min at 20 degC at 20 hr after fungal conidial inoculation measured after 5 days of storage at 20 degC in presence of 0.5% SBC (water Rvb = 100%). Type of data set: functional. The method in brief:
(§2)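 Fruit were surface-disinfected in 1 g/L hypochlorite for 30 s, rinsed, dried, then wounded twice equatorially (2 mm × 2 mm rod). Inoculation was a 1 min dip in P. digitatum conidia, 1 × 10^5 conidia/mL final. Fruit were held 20 h at 20 °C and 90% RH, dipped 1 min (SBC wt/vol), and air-dried. Storage was 20 °C, 90% RH. Decay incidence (% fruit with lesions) was scored at 5 d for mandarins and 7 d for oranges. Three replicates of 40 fruit were used; arcsin-transformed data were compared by LSD, p ≤ 0.05.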

For data set [3], the system named is Penicillium digitatum. In words: Fungicidal activity against TBZ-resistant Penicillium digitatum infected Nova mandarins assessed as postharvest green mold incidence at 200 mg/L treated for 1 min at 50 degC at 20 hr after fungal conidial inoculation measured after 5 days of storage at 20 degC (water Rvb = 95.0%). Type of data set: functional.
Data set [4] relates to Fruit. The experiment in a line: Drug residues in Citrus sinensis cvs. Valencia late (Valencia oranges) at 600 mg/L treated for 1 min at 20 degC postharvest measured immediately post-drug treatment in presence of 1% SBC by GC analysis. Type of data set: ADME. An outline of the steps:
as §1

Data set [5] concerns Penicillium digitatum. In words: Fungicidal activity against Penicillium digitatum infected Valenica oranges assessed as fruit weight loss at 200 mg/L treated for 1 min at 50 degC postharvest at 20 hr after fungal conidial inoculation measured after 21 days of storage at 17 degC (water Rvb = 8.83%). In kind it is functional.
Data set [6] concerns Penicillium digitatum. In words: Fungicidal activity against TBZ-resistant Penicillium digitatum infected Nova mandarins assessed as postharvest green mold incidence at 600 mg/L treated for 1 min at 20 degC at 20 hr after fungal conidial inoculation measured after 5 days of storage at 20 degC in presence of 0.5% SBC (water Rvb = 86.7%). In kind it is functional.
Data set [7] has as its system Penicillium digitatum. The experiment in a line: Fungicidal activity against Penicillium digitatum infected Valenica oranges assessed as fruit weight loss at 600 mg/L treated for 1 min at 20 degC postharvest at 20 hr after fungal conidial inoculation measured after 7 days of storage at 17 degC in presence of 2% SBC (water Rvb = 3.94%). Type of data set: functional.

Data set [8] deals with Cuticular wax. The experiment in a line: Drug residues in Citrus sinensis cvs. Salustiana (Salustiana oranges) cuticular wax at 600 mg/L treated for 1 min at 20 degC postharvest measured after overnight incubation at 17 degC by GC analysis. In kind it is ADME. An outline of the steps:
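'Salustiana' oranges were washed with water and air-dried. They were dipped 1 or 3 min in TBZ 600 mg/L at 20 or 50 °C, or 1 min in TBZ 600 mg/L plus 2% SBC at 20 °C, then dried overnight at 17 °C in the dark. Surface residue was taken by water extraction and wax residue by chloroform extraction. Inner residue was measured in fruit after both extractions. Extracts were dried under N2, taken up in acetone and analysed by GC. Values are mg/kg on a whole-fruit basis.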

Data set [9] concerns Penicillium digitatum. The experiment in a line: Fungicidal activity against TBZ-resistant Penicillium digitatum infected Valencia oranges assessed as postharvest green mold incidence at 600 mg/L treated for 1 min at 20 degC at 20 hr after fungal conidial inoculation measured after 7 days of storage at 20 degC (water Rvb = 96.7%). In kind it is functional.
Data set [10] deals with Penicillium digitatum. In words: Fungicidal activity against Penicillium digitatum infected Valenica oranges assessed as fruit weight loss at 600 mg/L treated for 1 min at 20 degC postharvest at 20 hr after fungal conidial inoculation measured after 14 days of storage at 17 degC in presence of 0.5% SBC (water Rvb = 7.44%). Type of data set: functional.
The test system of data set [11] is Fruit. In words: Drug residues in Citrus sinensis cvs. Valencia late (Valencia oranges) at 400 mg/L treated for 1 min at 40 degC postharvest measured after 10 days of storage at 17 degC by GC analysis. Type of data set: ADME. An outline of the steps:
as §1

The test system of data set [12] is Penicillium digitatum. In words: Fungicidal activity against TBZ-sensitive Penicillium digitatum infected Nova mandarins assessed as postharvest green mold incidence at 400 mg/L treated for 1 min at 40 degC at 20 hr after fungal conidial inoculation measured after 5 days of storage at 20 degC in presence of 0.5% SBC (water Rvb = 100%). Type of data set: functional. The method in brief: as §2

The test system of data set [13] is Penicillium digitatum. The experiment in a line: Fungicidal activity against TBZ-sensitive Penicillium digitatum infected Nova mandarins assessed as postharvest green mold incidence at 600 mg/L treated for 1 min at 20 degC at 20 hr after fungal conidial inoculation measured after 5 days of storage at 20 degC in presence of 2% SBC (water Rvb = 96.7%). Type of data set: functional. An outline of the steps:
as §2

Turning to `c1ccc2[nH]c(-c3cscn3)nc2c1` [THIABENDAZOLE], the Drug uptake in data set [1] turned out to be 1.4 mg/kg; in [4], 1.31 mg/kg; in data set [8], 0.17 mg/kg; in [11] it was 0.89 mg/kg. Further, the Activity came out at 0% in data set [2]; 65% in data set [3]; 8.54% in [5]; 93.3% in [6]; 4.81% in [7]; 78.3% in [9]. Also, the Activity in [10] worked out at 8.15%; in [12], 0%; in [13] it was 0%.
